Measurements published in ChEMBL document CHEMBL4725436, “Gibberellin JRA-003: A Selective Inhibitor of Nuclear Translocation of IKKα” (ACS Med Chem Lett, 2020).
Activity calls are given as the source filed them. The calls are words filed in the database; no cut-off is given here.

How the values were obtained:
[1] = test system: HEK-293T; assay: Cytotoxicity against human HEK293T cells assessed as reduction in cell viability measured after 24 hrs by CellTiter-Glo luminescent assay; type: cell-based
Outline: (§1)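 High-throughput viability screen of test agents across a panel of 22 cancerous and noncancerous human cell lines. Viability was read by CellTiter-Glo luminescence.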

[2] = Cytotoxicity against human Hs578Bst cells assessed as reduction in cell viability measured after 24 hrs by CellTiter-Glo luminescent assay; type: cell-based; outline: as §1
[3] = test system: CA46; assay: Cytotoxicity against human CA46 cells assessed as reduction in cell viability measured after 24 hrs by CellTiter-Glo luminescent assay; type: functional, cell-based; conditions: CA46, 24 h; outline: as §1
[4] = Cytotoxicity against human Hs895SK cells assessed as reduction in cell viability measured after 24 hrs by CellTiter-Glo luminescent assay; type: cell-based; conditions: Hs 895.Sk; outline: as §1
[5] = test system: NCI-H446; assay: Cytotoxicity against human NCI-H446 cells assessed as reduction in cell viability measured after 24 hrs by CellTiter-Glo luminescent assay; type: functional, cell-based; conditions: NCI-H446, 24 h; outline: as §1
[6] = test system: PSN1; assay: Cytotoxicity against human PSN1 cells assessed as reduction in cell viability measured after 24 hrs by CellTiter-Glo luminescent assay; type: functional, cell-based; conditions: PSN1, 24 h; outline: as §1
[7] = biological target: Transcription factor p65 (Homo sapiens, UniProt Q04206); assay: Binding affinity to NF-kappaB RelA (unknown origin) by SPR analysis
[8] = Cytotoxicity against human Hs888Lu cells assessed as reduction in cell viability measured after 24 hrs by CellTiter-Glo luminescent assay; type: cell-based; outline: as §1
[9] = test system: RCK8; assay: Cytotoxicity against human RC-K8 cells assessed as reduction in cell viability measured after 24 hrs by CellTiter-Glo luminescent assay; type: functional, cell-based; conditions: RCK8, 24 h; outline: as §1
[10] = test system: SUD4; assay: Cytotoxicity against human SU-DHL-4 cells assessed as reduction in cell viability measured after 24 hrs by CellTiter-Glo luminescent assay; type: functional, cell-based; conditions: SU-DHL-4, 24 h; outline: as §1
[11] = test system: Hs-578T; assay: Cytotoxicity against human Hs-578T cells assessed as reduction in cell viability measured after 24 hrs by CellTiter-Glo luminescent assay; type: functional, cell-based; outline: as §1
[12] = Inhibition of IKKalpha/IKKbeta in human HEK293T cells transfected with firefly luciferase gene assessed as inhibition of TNF-alpha-stimulated NF-kappaB signalling preincubated for 1 hr followed by TNF alpha stimulation measured after 3 hrs by luciferase reporter gene assay; type: cell-based; conditions: HEK-293T
Outline: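 Commercial NF-κB-driven luciferase reporter assay in HEK 293T cells stimulated with TNFα. EC50 was derived from the luminescence readout.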

[13] = test system: HCC1599; assay: Cytotoxicity against human HCC1599 cells assessed as reduction in cell viability measured after 24 hrs by CellTiter-Glo luminescent assay; type: functional, cell-based; conditions: HCC1599, 24 h; outline: as §1
[14] = Cytotoxicity against human Hs895T cells assessed as reduction in cell viability measured after 24 hrs by CellTiter-Glo luminescent assay; type: functional, cell-based; outline: as §1
[15] = biological target: T1, Nuclear factor NF-kappa-B p105 subunit (Homo sapiens, UniProt P19838); assay: Binding affinity to NF-kappaB p50 (unknown origin) by SPR analysis
T1 sequence (P19838 whole entry): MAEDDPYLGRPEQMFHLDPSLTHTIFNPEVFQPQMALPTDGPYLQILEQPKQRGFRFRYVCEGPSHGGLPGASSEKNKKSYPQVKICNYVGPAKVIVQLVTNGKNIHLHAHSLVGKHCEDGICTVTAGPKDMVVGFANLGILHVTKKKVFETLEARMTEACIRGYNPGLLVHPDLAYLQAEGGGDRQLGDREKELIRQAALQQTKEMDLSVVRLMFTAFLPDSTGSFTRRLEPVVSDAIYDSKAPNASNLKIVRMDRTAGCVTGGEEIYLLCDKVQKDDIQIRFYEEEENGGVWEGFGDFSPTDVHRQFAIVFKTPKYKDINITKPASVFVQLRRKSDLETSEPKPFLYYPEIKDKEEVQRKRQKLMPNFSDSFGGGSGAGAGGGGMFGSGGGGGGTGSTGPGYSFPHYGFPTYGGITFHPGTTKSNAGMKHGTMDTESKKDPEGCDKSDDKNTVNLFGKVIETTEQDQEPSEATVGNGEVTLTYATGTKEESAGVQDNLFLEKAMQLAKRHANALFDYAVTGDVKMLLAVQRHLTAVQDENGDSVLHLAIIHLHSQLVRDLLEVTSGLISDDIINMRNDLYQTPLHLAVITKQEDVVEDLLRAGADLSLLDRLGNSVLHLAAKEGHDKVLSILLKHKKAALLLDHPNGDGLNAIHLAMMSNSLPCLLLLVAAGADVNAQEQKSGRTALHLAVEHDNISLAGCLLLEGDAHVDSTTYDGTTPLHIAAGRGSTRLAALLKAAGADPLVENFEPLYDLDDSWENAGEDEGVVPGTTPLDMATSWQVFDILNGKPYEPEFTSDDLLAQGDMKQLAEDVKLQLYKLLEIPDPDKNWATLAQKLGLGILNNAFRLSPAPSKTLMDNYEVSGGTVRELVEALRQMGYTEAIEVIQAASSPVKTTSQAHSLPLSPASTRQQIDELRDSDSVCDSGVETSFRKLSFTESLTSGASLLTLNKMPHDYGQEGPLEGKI

[16] = biological target: T2, Inhibitor of nuclear factor kappa-B kinase subunit alpha (Homo sapiens) (UniProt O15111); assay: Irreversible covalent binding affinity to IKKalpha in human HeLa cells at 10 uM preincubated with IL-1 beta for 3 hrs followed by incubation with compound for 2 hrs measured following rigorous washing by pull down based western blotting analysis; type: cell-based
T2 sequence (whole entry): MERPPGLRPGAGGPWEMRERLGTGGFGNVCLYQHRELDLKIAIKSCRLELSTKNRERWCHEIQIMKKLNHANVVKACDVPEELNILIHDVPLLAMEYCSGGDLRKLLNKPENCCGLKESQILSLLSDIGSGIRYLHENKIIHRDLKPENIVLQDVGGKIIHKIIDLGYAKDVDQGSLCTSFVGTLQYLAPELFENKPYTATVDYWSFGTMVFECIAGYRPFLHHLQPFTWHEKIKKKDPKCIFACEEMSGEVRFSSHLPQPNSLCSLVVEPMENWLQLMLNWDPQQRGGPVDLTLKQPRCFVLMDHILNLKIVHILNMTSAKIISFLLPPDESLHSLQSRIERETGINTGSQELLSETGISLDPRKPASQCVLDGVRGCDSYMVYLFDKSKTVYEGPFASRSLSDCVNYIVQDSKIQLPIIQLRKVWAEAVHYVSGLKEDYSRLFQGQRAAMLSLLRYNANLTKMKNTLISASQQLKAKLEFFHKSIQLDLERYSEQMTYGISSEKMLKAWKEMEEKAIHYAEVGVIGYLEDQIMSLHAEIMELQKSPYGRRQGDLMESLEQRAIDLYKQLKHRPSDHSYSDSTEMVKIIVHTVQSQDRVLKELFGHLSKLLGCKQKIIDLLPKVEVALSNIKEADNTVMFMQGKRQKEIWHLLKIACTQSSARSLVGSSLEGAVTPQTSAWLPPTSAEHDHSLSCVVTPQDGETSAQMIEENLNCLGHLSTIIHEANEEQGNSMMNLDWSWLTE
Outline: (§2)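 Alkyne-tagged probe pull-down in IL-1β-stimulated HeLa cells. Protein captured by the probe was analysed by Western blotting.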

[17] = biological target: T2, Inhibitor of nuclear factor kappa-B kinase subunit alpha (Homo sapiens); assay: Binding affinity to IKKalpha in human HeLa cells at 10 uM preincubated with IL-1 beta for 3 hrs followed by incubation with compound for 2 hrs by pull down based western blotting analysis; type: cell-based; outline: as §2
[18] = Toxicity in po dosed rat; type: organism-based; conditions: in vivo
[19] = biological target: T3, Inhibitor of nuclear factor kappa-B kinase subunit beta (Homo sapiens) (UniProt O14920); assay: Inhibition of JRA-031 binding to IKKbeta in TNF-alpha-stimulated human HEK293T cells at 1 uM pretreated with compound for 1 hr followed by labeling with JRA-031 for 1 hr followed by stimulation with TNF-alpha for 1 hr by pull down based mass spectrometry; type: cell-based; conditions: HEK-293T
T3 sequence (whole entry): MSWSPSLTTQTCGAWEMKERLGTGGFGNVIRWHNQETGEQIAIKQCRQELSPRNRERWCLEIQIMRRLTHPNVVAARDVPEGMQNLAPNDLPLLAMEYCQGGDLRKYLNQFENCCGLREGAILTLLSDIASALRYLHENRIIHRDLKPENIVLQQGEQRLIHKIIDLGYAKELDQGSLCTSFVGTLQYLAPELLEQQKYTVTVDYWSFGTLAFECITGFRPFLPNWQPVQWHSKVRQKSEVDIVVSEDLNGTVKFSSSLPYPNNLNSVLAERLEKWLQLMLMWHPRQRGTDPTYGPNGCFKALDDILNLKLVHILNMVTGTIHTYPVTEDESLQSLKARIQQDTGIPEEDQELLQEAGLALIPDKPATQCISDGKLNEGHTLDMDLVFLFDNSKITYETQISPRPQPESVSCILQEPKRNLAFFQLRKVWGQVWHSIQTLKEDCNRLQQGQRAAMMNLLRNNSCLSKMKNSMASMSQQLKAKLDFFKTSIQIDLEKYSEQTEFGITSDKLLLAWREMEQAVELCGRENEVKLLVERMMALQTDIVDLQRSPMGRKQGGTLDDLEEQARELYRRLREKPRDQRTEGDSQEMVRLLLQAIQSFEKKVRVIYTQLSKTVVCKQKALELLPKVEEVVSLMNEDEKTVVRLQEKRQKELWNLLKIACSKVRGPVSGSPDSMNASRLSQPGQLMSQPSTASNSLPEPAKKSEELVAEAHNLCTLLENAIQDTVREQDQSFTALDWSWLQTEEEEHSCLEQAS

[20] = biological target: T2, Inhibitor of nuclear factor kappa-B kinase subunit alpha (Homo sapiens); assay: Inhibition of JRA-031 binding to IKKalpha in TNF-alpha-stimulated human HEK293T cells at 1 uM pretreated with compound for 1 hr followed by labeling with JRA-031 for 1 hr followed by stimulation with TNF-alpha for 1 hr by pull down based mass spectrometry; type: cell-based; conditions: HEK-293T
[21] = biological target: T2, Inhibitor of nuclear factor kappa-B kinase subunit alpha (Homo sapiens); assay: Binding affinity to IKKalpha in human HeLa cells at 50 uM preincubated with IL-1 beta for 3 hrs followed by incubation with compound for 2 hrs by pull down based western blotting analysis; type: cell-based; outline: as §2

Transcription factor p65, sequence (Q04206 whole entry): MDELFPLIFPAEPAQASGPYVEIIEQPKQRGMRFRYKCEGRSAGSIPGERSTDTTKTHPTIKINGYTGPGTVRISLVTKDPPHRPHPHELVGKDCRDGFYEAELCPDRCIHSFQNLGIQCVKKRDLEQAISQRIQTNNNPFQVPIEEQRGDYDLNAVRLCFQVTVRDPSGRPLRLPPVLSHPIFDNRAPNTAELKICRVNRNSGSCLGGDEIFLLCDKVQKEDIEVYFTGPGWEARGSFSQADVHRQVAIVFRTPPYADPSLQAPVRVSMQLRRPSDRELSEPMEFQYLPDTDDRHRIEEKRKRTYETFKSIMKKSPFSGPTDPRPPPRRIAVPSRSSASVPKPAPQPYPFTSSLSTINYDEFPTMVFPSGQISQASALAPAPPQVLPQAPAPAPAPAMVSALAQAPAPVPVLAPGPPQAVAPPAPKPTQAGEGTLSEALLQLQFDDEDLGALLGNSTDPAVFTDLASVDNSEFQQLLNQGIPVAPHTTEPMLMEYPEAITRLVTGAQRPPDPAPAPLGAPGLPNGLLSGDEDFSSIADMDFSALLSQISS

| Compound | IC50 [1] | IC50 [2] | IC50 [3] | IC50 [4] | IC50 [5] | IC50 [6] | IC50 [8] | IC50 [9] | IC50 [10] | IC50 [11] | EC50 [12] | IC50 [13] | IC50 [14] | also measured |
| --- | --- | --- | --- | --- | --- | --- | --- | --- | --- | --- | --- | --- | --- | --- |
| C=C1C[C@]23C[C@@]1(O)CC[C@@H]2c1cccc(C)c1[C@@H]3C(=O)O | > 10 µM | > 10 µM | > 10 µM | > 10 µM | > 10 µM | > 10 µM | > 10 µM | > 10 µM | > 10 µM | > 10 µM | > 100 µM | > 10 µM | > 10 µM | Kd [7]: 6.34 µM; Kd [15]: 0.076 µM |
| C#CCCNC(=O)[C@H]1[C@@H]2[C@@]3(C)C(=O)C=C[C@@]2(OC3=O)[C@@H]2CC[C@]3(O)C[C@@]21CC3=C |  |  |  |  |  |  |  |  |  |  |  |  |  | inhibition [16]: Active; inhibition [17]: Active |
| C=C1C[C@]23C[C@@]1(O)CC[C@H]2[C@@]12C=C[C@H](O)[C@@](C)(C(=O)O1)[C@H]2[C@@H]3C(=O)O [GIBBERELLIN A3] | > 10 µM | > 10 µM | > 10 µM | > 10 µM | > 10 µM | > 10 µM | > 10 µM | > 10 µM | > 10 µM | > 10 µM | > 100 µM | > 10 µM | > 10 µM | LD50 [18]: 6300 mg/kg |
| C=C1C[C@]23C[C@@]1(O)CC[C@H]2[C@@]12C=C[C@H](O)[C@@](C)(C(=O)O1)[C@H]2[C@@H]3C(=O)OC | > 10 µM | > 10 µM | > 10 µM | > 10 µM | > 10 µM | > 10 µM | > 10 µM | > 10 µM | > 10 µM | > 10 µM | > 100 µM | > 10 µM | > 10 µM | inhibition [19]: inactive; inhibition [20]: inactive |
| C#CCCNC(=O)[C@H]1[C@H]2[C@@]3(C=C[C@H](O)[C@@]2(C)C(=O)O3)[C@@H]2CC[C@]3(O)C[C@@]21CC3=C |  |  |  |  |  |  |  |  |  |  |  |  |  | inhibition [21]: inactive |
| C=C1[C@@H](O)[C@]23C[C@@]1(O)CC[C@@H]2c1cccc(C)c1[C@@H]3C(=O)OC | > 10 µM | > 10 µM | > 10 µM | > 10 µM | > 10 µM | > 10 µM | > 10 µM | > 10 µM | > 10 µM | > 10 µM | > 100 µM | > 10 µM | > 10 µM |  |
